From PubChem BioAssay
Activity calls are given as the source filed them.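 Rule for the calls, unless noted: active = GFP response above 150% of the DMSO level; inconclusive = fewer than 70 events counted for a yeast strain; inactive = the rest.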

Legend:
[1] = hit retest on RPL19A-GFP reporter strain – cell-based, S. cerevisiae, flow cytometry, cherry picks, mother/daughter gates, confirmation (AID 2270;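 active = GFP response below 50% of the DMSO control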); conditions: 3 h, at 10 µM, stronger effect = lower value, 100 = same GFP as DMSO wells
[2] = yeast TOR pathway reporter LAP4-GFP change – cell-based, cherry picks, flow cytometry, mother/daughter gates, confirmation (AID 2271;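 active = GFP response above 150% of the DMSO control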;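 note: ratio of sample to DMSO plate mean so 100% equals DMSO level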); conditions: S. cerevisiae LAP4-GFP strain, 3 h, at 10 µM, stronger effect = higher value, 100 means same as DMSO control
In short: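 Material – Alexa Fluor 633-labelled Saccharomyces cerevisiae GFP-fusion strain, single-plex · Incubation – compound exposure 3 h at 30 °C, end-over-end rotation · Measured by – GFP by flow cytometry · Measure – median GFP fluorescence as percent of plate-mean DMSO wells · Control set – positive rapamycin (400 ng/mL), negative DMSO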

[3] = TOR pathway reporter MEP2-GFP, retest of hits – S. cerevisiae, flow cytometry GFP, cherry picks, confirmation (AID 2272;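 active = GFP response above 150% of the DMSO control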;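 note: ratio of well signal to plate DMSO mean so 100% equals DMSO level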); conditions: S. cerevisiae MEP2-GFP strain, 3 h, at 10 µM, stronger effect = higher value
[4] = yeast AGP1-GFP fluorescence change, single-dose – cell-based, flow cytometry, S. cerevisiae, cherry picks, confirmation (AID 2273);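 note: median GFP channel fluorescence over the whole cell population gate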; conditions: S. cerevisiae AGP1-GFP strain, 3 h, at 10 µM
[5] = TOR pathway CIT2 reporter hit retest – S. cerevisiae, GFP fusion, cherry picks, mother/daughter gates, confirmation (AID 2274); conditions: S. cerevisiae CIT2-GFP strain, flow cytometry, 3 h, at 10 µM, stronger effect = higher value
[6] = measured here: daughter cell gate
[7] = measured here: mother cell gate
[8] = measured here: daughter cell gate response
[9] = measured here: mother cell gate response

| SMILES | GFP response vs DMSO [1] | GFP response vs DMSO [1, 6] [%] | GFP response vs DMSO [1, 7] [%] | GFP response relative to DMSO [2] | GFP response relative to DMSO [2, 8] [%] | GFP response relative to DMSO [2, 9] [%] | GFP response vs DMSO [3] | GFP response, % of DMSO [4] | GFP response, % of DMSO [5] | GFP response, % of DMSO [5, 6] [%] | GFP response, % of DMSO [5, 7] [%] |
| --- | --- | --- | --- | --- | --- | --- | --- | --- | --- | --- | --- |
| COc1ccc(N=Cc2nc(-c3ccccc3)oc2OC(C)=O)cc1 | 100% (inactive) | 99.1 | 101 | 107% (inactive) | 96.5 | 111 | 95.4% (inactive) | 94% (inactive) | 90.7% (inactive) | 90.9 | 88.6 |
| N/C(Cc1ccc(Cl)c(Cl)c1)=N\OC(=O)c1cccs1 | 94.9% (inactive) | 89.4 | 83 | 226% (active) | 160 | 206 | 122% (inactive) | 103% (inactive) | 176% (active) | 126 | 159 |
| Cc1c(N2C(=O)/C(=C\c3ccccc3O)SC2=S)c(=O)n(-c2ccccc2)n1C | 101% (inactive) | 96 | 98.3 | 134% (inactive) | 130 | 137 | 102% (inactive) | 93.2% (inactive) | 105% (inactive) | 109 | 95.6 |
| CCOc1ccccc1N1C(=O)CC(Sc2ncccc2C(=O)O)C1=O (stereo not drawn) | 101% (inactive) | 99 | 102 | 106% (inactive) | 106 | 107 | 120% (inactive) | 98.5% (inactive) | 103% (inactive) | 105 | 102 |
| CCC(CC)C(=O)Nc1cccc(/C(C)=N/NC(=O)c2ccccc2Cl)c1 | 98.6% (inactive) | 97 | 99.1 | 99.8% (inactive) | 103 | 99.3 | 102% (inactive) | 100% (inactive) | 100% (inactive) | 99.7 | 102 |
| O=C(N/N=C/c1ccc(Cl)cc1Cl)c1cccc(F)c1 | 97% (inactive) | 92.7 | 97.3 | 104% (inactive) | 98.2 | 109 | 103% (inactive) | 101% (inactive) | 86% (inactive) | 84.1 | 84.8 |
| COc1ccc(C2CC(c3c(-c4ccccc4)c4cc(Cl)ccc4[nH]c3=O)=NN2S(C)(=O)=O)cc1OC (stereo not drawn) | 99.6% (inactive) | 101 | 98.5 | 91.5% (inactive) | 92.8 | 89.7 | 96.2% (inactive) | 98.3% (inactive) | 99.7% (inactive) | 99.1 | 98.5 |
| Clc1ccc(-n2nnnc2Sc2ncnc3sccc23)cc1 | 100% (inactive) | 98.4 | 98.8 | 131% (inactive) | 123 | 130 | 131% (inactive) | 115% (inactive) | 106% (inactive) | 105 | 105 |
| COC(=O)c1ccc(C2Nc3cccc4cccc(c34)N2)cc1 | 105% (inactive) | 102 | 106 | 129% (inactive) | 123 | 133 | 103% (inactive) | 92.8% (inactive) | 93% (inactive) | 90.2 | 93.2 |
| Cc1cc(C)c2sc(NC(=O)C3=COCCO3)nc2c1 | 95.8% (inactive) | 95.5 | 97.9 | 94.2% (inactive) | 95 | 96.5 | 99.5% (inactive) | 92.5% (inactive) | 102% (inactive) | 104 | 101 |
| CCOC(=O)c1ccc(NC(=O)CCc2nc(-c3ccccc3Cl)no2)cc1 | 101% (inactive) | 100 | 102 | 103% (inactive) | 101 | 103 | 108% (inactive) | 97.5% (inactive) | 101% (inactive) | 102 | 98 |
| O=C(c1ccccc1F)N1CCN(c2ccccc2F)CC1 | 101% (inactive) | 99.8 | 102 | 98.7% (inactive) | 100 | 99.3 | 100% (inactive) | 95% (inactive) | 104% (inactive) | 105 | 105 |
| C=CCOc1cccc(C(=O)/C=C2/C(=O)Nc3ccccc32)c1 | 102% (inactive) | 97.9 | 98.8 | 114% (inactive) | 107 | 117 | 112% (inactive) | 105% (inactive) | 102% (inactive) | 103 | 98.1 |
| CCc1ccc(NC(=O)c2nc(S(=O)(=O)Cc3ccccc3)ncc2Cl)cc1 | 94.8% (inactive) | 94.2 | 93.8 | 126% (inactive) | 118 | 124 | 97.5% (inactive) | 96% (inactive) | 87.8% (inactive) | 90.9 | 82.8 |
| COc1cc(/C=C/C(=O)c2c(O)ccc3c(C)cc(=O)oc23)ccc1O | 95% (inactive) | 94.4 | 95.8 | 124% (inactive) | 120 | 130 | 98.3% (inactive) | 92.5% (inactive) | 96.9% (inactive) | 101 | 93.8 |
| COC(=O)c1ccccc1OCC(=O)NC1CCCCC1 | 88.9% (inactive) | 83.8 | 92.2 | 135% (inactive) | 126 | 145 | 89.9% (inactive) | 91.7% (inactive) | 84.1% (inactive) | 80.7 | 85.5 |
| COc1ccc(-c2nc(N)n(C(C)=O)n2)cc1 | 103% (inactive) | 102 | 104 | 95% (inactive) | 97.2 | 95.2 | 102% (inactive) | 97.4% (inactive) | 110% (inactive) | 110 | 111 |

| SMILES | GFP response vs DMSO [1] | GFP response vs DMSO [1, 6] [%] | GFP response vs DMSO [1, 7] [%] | GFP response relative to DMSO [2] | GFP response relative to DMSO [2, 8] [%] | GFP response relative to DMSO [2, 9] [%] | GFP response vs DMSO [3] | GFP response, % of DMSO [4] | GFP response, % of DMSO [5] | GFP response, % of DMSO [5, 6] [%] | GFP response, % of DMSO [5, 7] [%] |
| --- | --- | --- | --- | --- | --- | --- | --- | --- | --- | --- | --- |
| O=[N+]([O-])c1cc(F)c2cccnc2c1O | 98.7% (inactive) | 93.3 | 96.7 | 219% (active) | 176 | 204 | 126% (inactive) | 125% (inactive) | 107% (inactive) | 101 | 104 |
| CCCCCCNC(=O)c1c(O)c2cccc3c2n(c1=O)CCC3 | 100% (inactive) | 101 | 100 | 97.9% (inactive) | 97.6 | 95.1 | 107% (inactive) | 96.8% (inactive) | 96.9% (inactive) | 97.2 | 96.1 |
| CC(C)(C)C(=O)NCC12C=CC(O1)C1C(=O)N(c3ccccc3)C(=O)C12 (stereo not drawn) | 94% (inactive) | 96.1 | 92.9 | 108% (inactive) | 108 | 111 | 110% (inactive) | 104% (inactive) | 106% (inactive) | 105 | 105 |
| CCn1cc([N+](=O)[O-])c(C(=O)Nc2nc(-c3ccc(C)c(C)c3)c(C)s2)n1 | 98.8% (inactive) | 98.6 | 99.2 | 95.4% (inactive) | 97.6 | 94 | 100% (inactive) | 101% (inactive) | 99.7% (inactive) | 99.1 | 97.3 |
| COC(=O)c1ccccc1NC(=O)c1nc(S(=O)(=O)Cc2ccccc2)ncc1Cl | 102% (inactive) | 101 | 102 | 89% (inactive) | 92.5 | 92.1 | 100% (inactive) | 97.8% (inactive) | 104% (inactive) | 101 | 103 |
| O=C1C=CC(=O)N1c1ccc(O)cc1 | 96.6% (inactive) | 96.9 | 85.9 | 196% (active) | 192 | 192 | 100% (inactive) | 90% (inactive) | 96.9% (inactive) | 116 | 84.3 |
| Cc1ccc(SC(=O)c2c(C)noc2-c2cc(C)on2)cc1 | 103% (inactive) | 102 | 104 | 120% (inactive) | 120 | 121 | 126% (inactive) | 107% (inactive) | 124% (inactive) | 124 | 121 |
| Oc1ccc(C2Nc3cccc4cccc(c34)N2)cc1 | 99% (inactive) | 99.2 | 99.4 | 107% (inactive) | 105 | 111 | 97.8% (inactive) | 98.7% (inactive) | 100% (inactive) | 98.1 | 102 |
| CCOC(=O)Cc1csc(NC(=O)COc2ccc(N(C)S(=O)(=O)c3cccs3)cc2)n1 | 95% (inactive) | 94.9 | 92 | 102% (inactive) | 101 | 98.3 | 105% (inactive) | 96.6% (inactive) | 95.5% (inactive) | 97.2 | 95 |
| O=C(OCCOc1ccccc1)c1n[nH]c2ccccc12 | 96.4% (inactive) | 95.7 | 97.2 | 103% (inactive) | 97.9 | 101 | 97.5% (inactive) | 102% (inactive) | 102% (inactive) | 104 | 100 |
| CN1CCN(/N=C/c2c3ccccc3c(Cl)c3ccccc23)CC1 | 94.9% (inactive) | 95 | 94 | 105% (inactive) | 101 | 101 | 105% (inactive) | 99.8% (inactive) | 101% (inactive) | 102 | 95.7 |
| O=C(CCc1nc(-c2ccccc2)no1)Nc1cc(C(F)(F)F)ccc1Cl | 105% (inactive) | 105 | 103 | 91.9% (inactive) | 91 | 92 | 105% (inactive) | 102% (inactive) | 112% (inactive) | 108 | 110 |
| CCC(=O)Nc1cccc(C(=O)/C=C/c2cc(Br)ccc2OC)c1 | 98.8% (inactive) | 99.2 | 97.7 | 103% (inactive) | 98.7 | 110 | 104% (inactive) | 97.2% (inactive) | 93.9% (inactive) | 94.8 | 91.2 |
| O=C(O)c1ccccc1C(=O)N1CCN(c2ccccc2)CC1 | 99.2% (inactive) | 99.9 | 99.7 | 96.7% (inactive) | 96 | 96.1 | 98.3% (inactive) | 101% (inactive) | 103% (inactive) | 105 | 102 |
| CCCn1nc(C(=O)OCC(=O)c2ccc3c(c2)NC(=O)CO3)c2ccccc2c1=O | 97.2% (inactive) | 96.6 | 96.5 | 98.2% (inactive) | 97.5 | 98.4 | 105% (inactive) | 96.3% (inactive) | 100% (inactive) | 97.4 | 101 |
| CCc1oc2ccccc2c1C(=O)CCN1CCCCC1 | 99.6% (inactive) | 98.4 | 99.6 | 102% (inactive) | 99.1 | 103 | 101% (inactive) | 101% (inactive) | 98.8% (inactive) | 99.2 | 96.8 |
